Screening data: PubChem BioAssay, several laboratories
DDE Tn6 FP inh – inhibitors of Tn6 peptide binding to fibrin DD(E), primary screen, biochemical, fluorescence polarization, human fibrin, Tn6 probe | Fibrin DD(E) TRITC-Tn6 fluorescence polarization displacement | inhibition, % at 8.3 µM | 370,000 tested, 0.21% active;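 active = inhibition above a per-campaign cutoff: mean of compounds within control limits plus 3 SD, cut at about 15% in these data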;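 note: 0% = median of all compound wells on the plate and 100% = blocking peptide control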
Target sequence (P02675 whole entry, looked up): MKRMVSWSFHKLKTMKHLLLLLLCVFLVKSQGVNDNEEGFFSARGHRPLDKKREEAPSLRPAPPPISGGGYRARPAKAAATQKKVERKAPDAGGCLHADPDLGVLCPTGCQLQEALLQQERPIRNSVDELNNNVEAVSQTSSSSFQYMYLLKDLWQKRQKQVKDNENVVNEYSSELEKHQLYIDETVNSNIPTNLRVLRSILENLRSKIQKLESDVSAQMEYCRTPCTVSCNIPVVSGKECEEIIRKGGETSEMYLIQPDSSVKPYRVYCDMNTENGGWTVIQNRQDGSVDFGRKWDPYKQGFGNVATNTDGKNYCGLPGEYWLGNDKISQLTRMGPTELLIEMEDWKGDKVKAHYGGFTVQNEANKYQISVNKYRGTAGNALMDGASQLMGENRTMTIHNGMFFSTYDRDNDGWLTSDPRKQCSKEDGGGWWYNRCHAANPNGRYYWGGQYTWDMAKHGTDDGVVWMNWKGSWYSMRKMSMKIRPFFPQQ
Tn7 DDE FP – inhibitors of Tn7 peptide binding to fibrin DD(E), primary screen, biochemical, fluorescence polarization, human fibrin, Tn7 probe | 370,000 tested, 0.13% active | inhibition, % at 8.3 µM | FP displacement of FITC-Tn7 peptide from fibrin DD(E); 0% = median of compound wells per plate | Fibrinogen beta chain (Homo sapiens), P02675;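 active = inhibition above the mean of compounds falling within the control limits plus 3 SD of them, cut at about 14% in these data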;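 note: 0% = plate median of compound wells and 100% = 10 µM Aha-Tn7 peptide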
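System: human fibrin DD(E); quantity: Fibrin-DD(E) at 2 µM final; also added: fluorescent Tn7 probe at 0.1 µM; compound dosing: single nominal test concentration of 8.3 µM per compound; schedule: 10 min preincubation, 3 h with tracer, room temperature; detection: fluorescence polarization of the labelled Tn7 tracer; repeats: one replicate per compound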
ARNT-TACC3 inh – disruptors of ARNT/TACC3 protein interaction, primary screen, biochemical, AlphaScreen, single concentration | AlphaScreen His-ARNT PAS-B/GST-TACC3 binding, luminescence; TACC3 fragment carries E629A point mutation | inhibition, % at 9.99 µM | 390,000 tested, 0.66% active;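 active = mean inhibition of replicates at least 50% and at least half of replicates each reaching 50%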;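 note: 0% = complete ARNT plus TACC3 wells and 100% = ARNT alone without TACC3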
CAL PDZ FP-1 – CAL PDZ peptide-binding inhibitors, primary screen, biochemical, fluorescence polarization, Cer-tagged CAL PDZ, HTS. Golgi-associated PDZ and coiled-coil motif-containing protein (Homo sapiens), Q9HD26. purified CAL PDZ, TMR-peptide fluorescence polarization, 1 h. inhibition, % at 20 µM. 330,000 tested, 0.02% active;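 active = highest replicate inhibition of at least 40%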;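 note: plate controls were DMSO neutral control wells for no effect and unlabeled competitor peptide control wells for full effect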
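Read-out basis: mP drop reported as inhibition | Assay system: Tagged CAL PDZ protein CerCALP, purified | Benchmarks: Unlabelled peptide for full inhibition, DMSO wells as neutral | Schedule: 1 h incubation at room temperature before polarization reading | Buffer or medium: Sodium phosphate/NaCl buffer pH 7.4 with TCEP, IgG, Thesit | Doses: Single point, 20 µM | Measured by: Fluorescence polarization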
CAL PDZ FP-2 – untagged CAL PDZ binding inhibitors, primary screen, biochemical, fluorescence polarization, HTS | Golgi-associated PDZ and coiled-coil motif-containing protein (Homo sapiens), Q9HD26 | purified CAL PDZ, TMR-peptide fluorescence polarization, 1 h | inhibition, % at 24.9 µM | 300,000 tested, 0.92% active;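 active = mean inhibition of at least 30% with at least half of replicates also reaching 30%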;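 note: 0% = DMSO neutral control and 100% = excess unlabeled competitor peptide PRC23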
GRK2 inh – compounds blocking aptamer binding on GRK2 – biochemical, human GRK2, bead flow cytometry, HTS, primary screen; 330,000 tested, 0.59% active; inhibition of aptamer binding, % at 10 µM; Beta-adrenergic receptor kinase 1 (Homo sapiens), P25098; FAM-aptamer displacement from GRK2;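 active = inhibition of aptamer binding above 40%, roughly 3 SD of noise, on plates passing a quality check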;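 note: median bead fluorescence of bound FAM aptamer so fluorescent compounds give negative values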
ARNT Alpha ctr – AlphaScreen signal interference compounds, dose response, artefact control for ARNT-TACC3 interaction inhibitor project, biochemical, luminescence, cherry-pick | shares compounds with ARNT-TACC3 inh | AC50, µM (titrated, usually from 68 µM), for inactives: top-dose activity change, negative = signal decrease | His-ARNT PASB-GST AlphaScreen artifact counter-screen | 1,200 tested, 50% active;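 active = every separate test run was called active for a drop in luminescence, with AC50 within twice the top valid dose, actives reach about 71 µM in these data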
* = called active by the depositor. An excerpt weighted towards active compounds, which were near 1.8% of everything screened.

Results for CC(C)(C)C(=O)Nc1ccccc1C(=O)Nc1ccncc1 ?
DDE Tn6 FP inh: 7; Tn7 DDE FP: -1; ARNT-TACC3 inh: -1; CAL PDZ FP-1: -1; CAL PDZ FP-2: 0; GRK2 inh: 0

Results for O=C(N/N=C/c1c(Cl)nc2ccccn2c1=O)c1cccnc1 ?
DDE Tn6 FP inh: -1; Tn7 DDE FP: -3; ARNT-TACC3 inh: 57*; CAL PDZ FP-1: -3; CAL PDZ FP-2: -4; GRK2 inh: 0; ARNT Alpha ctr: -10%

What do the screens show for `Cc1cc(N)ccc1N1CCCC1`?
ARNT-TACC3 inh: -3; CAL PDZ FP-1: 3; CAL PDZ FP-2: 1; GRK2 inh: 0

Results for CN(c1ccccc1)S(=O)(=O)c1ccc(C(=O)Nc2nnc(-c3ccco3)o2)cc1 ?
DDE Tn6 FP inh: 0; Tn7 DDE FP: -1; CAL PDZ FP-1: -2; CAL PDZ FP-2: -2; GRK2 inh: 2

How did O=C(CSc1ccc2nnc(-c3ccccn3)n2n1)NCC1CCCO1 (stereo not given) do in these assays?
DDE Tn6 FP inh: -6; Tn7 DDE FP: 4; ARNT-TACC3 inh: 56*; CAL PDZ FP-1: -1; GRK2 inh: 0; ARNT Alpha ctr: -16%

Results for Cn1c(-c2ccc(Cl)cc2)cnc1N ?
DDE Tn6 FP inh: -2; Tn7 DDE FP: -1; ARNT-TACC3 inh: 58*; CAL PDZ FP-1: -2; CAL PDZ FP-2: -5; GRK2 inh: 1; ARNT Alpha ctr: 58µM*

How did CC(C)Nc1nc(NC(C)C)nc(C(=O)OCCO)n1 do in these assays?
DDE Tn6 FP inh: -10; Tn7 DDE FP: -9; ARNT-TACC3 inh: 57*; CAL PDZ FP-1: -1; GRK2 inh: 0; ARNT Alpha ctr: -13%

Results for CC1CCC(NCCNC(=O)c2ccco2)CC1 (stereo not given) ?
DDE Tn6 FP inh: -4; Tn7 DDE FP: 9; ARNT-TACC3 inh: -2; CAL PDZ FP-1: -1; GRK2 inh: 0

What do the screens show for `Cc1c(NC(=O)c2cccnc2C(=O)O)cccc1C(=O)O`?
DDE Tn6 FP inh: -5; Tn7 DDE FP: -5; ARNT-TACC3 inh: 34*; CAL PDZ FP-1: -2; CAL PDZ FP-2: -3; GRK2 inh: 3; ARNT Alpha ctr: 4%

How did N#Cc1ccc(C(=O)Nc2nnc(-c3ccccn3)o2)cc1 do in these assays?
DDE Tn6 FP inh: 4; Tn7 DDE FP: -6; ARNT-TACC3 inh: 54*; CAL PDZ FP-1: 1; CAL PDZ FP-2: -1; GRK2 inh: 0; ARNT Alpha ctr: -22%

How did Cc1ccc(/C=N/NC(=S)N2CCOCC2)cc1 do in these assays?
DDE Tn6 FP inh: 7; Tn7 DDE FP: 7; ARNT-TACC3 inh: 45*; CAL PDZ FP-1: 0; CAL PDZ FP-2: -5; GRK2 inh: 0; ARNT Alpha ctr: -31%

What do the screens show for `CC(C)NC(=O)Nc1ccc2c(c1)C(=O)N([C@H](C)CO)C[C@@H](C)[C@H](CN(C)C)OCCCC[C@@H](C)O2`?
ARNT-TACC3 inh: -7

Results for COc1ccc(NC(=O)Nc2ccc3c(c2)C(=O)N([C@@H](C)CO)C[C@H](C)[C@@H](CN(C)C(=O)Cc2ccccc2)OCCCC[C@@H](C)O3)cc1 ?
ARNT-TACC3 inh: -3

What do the screens show for `O=C(CSc1cccc2cccnc12)Nc1ccc(S(=O)(=O)N2CCOCC2)cc1`?
DDE Tn6 FP inh: 3; Tn7 DDE FP: -4; ARNT-TACC3 inh: 74*; CAL PDZ FP-1: -1; CAL PDZ FP-2: -1; GRK2 inh: 2; ARNT Alpha ctr: 33µM*
